According to publication PMC5543507 (Cancer Science, 2017):
Values joined by “and” are separate entries in the source; they are usually repeats but may differ in a detail not shown here. Equal values may be shown once. Marks after values point to notes of the source that are not given here.

Key:
GLI1 expression [1] = details: advanced solid tumors; 80–640 mg; cited from earlier work
[2] = system: leukemic stem cell (LSC) burden in xenograft models; details: cited from earlier work
[3] = 5–600 mg dose range; cited from earlier work
solid tumors = details: glasdegib monotherapy; cited from earlier work
[4] = system: select advanced hematologic malignancies; assay: Preliminary clinical activity by disease-specific response criteria; format: in vivo, Japanese patients
In short: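 Patients aged ≥20 years had refractory, resistant or intolerant MDS, MF, CMML, CML or AML. They took oral test compound once daily at 25, 50 or 100 mg in 28-day cycles, after a lead-in dose on Day −5. Response was judged by disease-specific criteria and summarised with descriptive statistics.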

[5] = Plasma pharmacokinetics after single and multiple oral doses; format: in vivo, Japanese patients; details: for half-life / AUC(0-inf) / Tmax / Vd/F: human, plasma; for C trough: multiple dose, Cycle 1/Day 21; for C trough / CL/F: geometric mean (geometric %CV); for CL/F: single dose
In short: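 Dosing was oral, once daily, at 25, 50 or 100 mg (3 + 3 design), with a single lead-in dose on Day −5. Serial blood was drawn on Day −5 and on Cycle 1 Days 1, 8, 15 and 21, then on Day 1 of later cycles. Plasma drug was assayed by a validated method (LLOQ 3.00 ng/mL). Cmax, Tmax and AUC came from noncompartmental analysis.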

SMO = details: preclinical studies; cited from earlier work
[6] = system: Japanese patients with select advanced hematologic malignancies; assay: Safety: adverse events and dose-limiting toxicities, phase I trial of glasdegib; format: in vivo
In short: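 Once-daily oral dosing at 25, 50 or 100 mg followed a 3 + 3 design. AEs, serious AEs and laboratory tests were monitored until 28 days after the last dose or until drug-related toxicities resolved, graded by NCI CTCAE v4.0. DLT window: Day −5 to Cycle 1 Day 28. DLTs: grade ≥3 nonhematologic toxicity; myelosuppression lasting ≥42 days; grade ≥3 QTc prolongation (≥501 ms).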

[7] = system: patients with select advanced myeloid malignancies and solid tumors; details: phase I dose-escalation study, United States and Italy; cited from earlier work
hematologic malignancies = details: cited from earlier work
GLI1 expression [8] = assay: GLI1 expression in normal skin biopsies; format: in vivo, Japanese patients; details: for Downregulation of GLI1 expression from skin biopsies: steady state (Cycle 1 Day 21 vs screening)
In short: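 Adults with advanced hematologic malignancies received once-daily oral test compound at 25, 50 or 100 mg in 28-day cycles, after a single lead-in dose on Day −5. Normal skin biopsies were taken at screening and on Cycle 1 Day 21. Expression of Hh pathway-regulated genes was measured relative to baseline, matched to PK sampling where possible, and summarised graphically and descriptively.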

## CN1CC[C@@H](NC(=O)Nc2ccc(C#N)cc2)C[C@@H]1c1nc2ccccc2[nH]1 [glasdegib]
GLI1 expression [1]
  Downregulation of GLI1 expression in surrogate tissue: > 80%
[2]; preclinical studies
  Antitumor activity in vivo: significant antitumor activity
[2]; xenograft models
  Leukemic stem cell (LSC) burden: significant reduction
[3]
  Dose proportionality of pharmacokinetics: dose‐proportional
Solid tumors
  Patients with prolonged (≥6 months) stabilization of disease: 13%
  Patients with stable disease: 35%
[4]; 25 mg
  AML patients achieving stable disease: 1 patients
  MDS patients achieving stable disease: 1
[4]; 50 mg
  AML patients achieving stable disease: 1 patients
[4]; 100 mg
  MDS patients achieving stable disease: 1
[4]; 100-mg group
  AML patients achieving stable disease: 2 patients
[4]; 100-mg group, 8% of 13
  AML patients with morphological complete remission as best response: 1 patient
[4]; all dose groups, 31%
  AML patients achieving stable disease: Four
[5]; 25–100 mg
  Dose proportionality of maximum plasma concentration and exposure: broadly dose‐proportional
[5]; oral
  half-life: 20.7 ± 7.7 h
[5]; po, 25 mg
  AUC(0-inf): 3350 ng·h/mL
  Tmax: 2 h
  Vd/F: 165 L
  half-life: 15.3 h
[5]; po, 50 mg
  AUC(0-inf): 9590 ng·h/mL
  Tmax: 4 h
  Vd/F: 225 L
  half-life: 30.3 h
[5]; po, 100 mg
  AUC(0-inf): 13100 ng·h/mL
  Tmax: 2 h
  Vd/F: 184 L
  half-life: 17.1 h
[5]; 50 mg q.d.
  C trough: 240 (37) ng/mL
[5]; 100 mg q.d.
  C trough: 343 (35) ng/mL
[5]; 25 mg oral
  CL/F: 7.47 (68) L/h
[5]; 50 mg oral
  CL/F: 5.22 (64) L/h
[5]; 100 mg oral
  CL/F: 7.63 (20) L/h
SMO
  Inhibition of SMO in vitro: inhibited SMO in vitro
[6]; 50 mg group
  Permanent discontinuation of treatment due to AE: 3 patients
[6]; 100 mg group
  Permanent discontinuation of treatment due to AE: 1 patient
[6]; 9 of 13 patients with treatment-related AE
  Severity of treatment-emergent, treatment-related AE: 1–3 grade
[6]; 13 patients, 8%
  Leukopenia, grade 4 treatment-emergent AE: 1 n
  Neutropenia, grade 4 treatment-emergent AE: 1 n
  Reduced platelet count, grade 4 treatment-emergent AE: 1 n
  Thrombocytopenia, grade 4 treatment-emergent AE: 1 n
[6]; 13 patients, 15%
  Anemia, grade 3 treatment-emergent all-causality AE: 2 n
  Hypokalemia, grade 3 treatment-emergent all-causality AE: 2 n
  Thrombocytopenia, grade 3 treatment-emergent all-causality AE: 2 n
[6]; 13 patients, 23%, grade 1 muscle cramp, grade 1 dysgeusia, grade 1–3 pyrexia
  Treatment temporarily discontinued or dose reduced due to a treatment-related AE: 3 patients
[6]; 13 patients, 25, 50 and 100 mg q.d., Day −5 to Day 28 of Cycle 1
  First-cycle dose-limiting toxicities (DLT): No DLT were observed
[6]; 50-mg group
  Temporary discontinuations for an all-cause AE: 1 patient
[6]; 100-mg group, 23%
  Temporary discontinuations for an all-cause AE: 3 patients
[6]; N = 13
  Grade 4 or 5 treatment-related adverse events: No grade 4 or 5 treatment‐related adverse events were reported in this study.
  Pyrexia, grade 3 treatment-related: a One patient experienced grade 3 treatment‐related pyrexia.
[6]; N = 13, 25, 50 and 100 mg q.d. oral pooled
  Any adverse event, treatment-emergent all-causality, all grades: 13 (100.0) n (%)
[6]; N = 13, all doses pooled
  Alopecia, all-causality, all grades: 4 (30.8) n (%)
  Alopecia, all-causality, ≥Grade 3: 0 n (%)
  Alopecia, treatment-related, Grade 3: 0 n (%)
  Alopecia, treatment-related, all grades: 4 (30.8) n (%)
  Any adverse event, treatment-emergent all-causality, ≥Grade 3: 7 (53.8) n (%)
  Any adverse event, treatment-emergent treatment-related, all grades: 9 n (%) and 9 (69.2) n (%)
  Any adverse event, treatment-related, Grade 3: 1 (7.7) ^a n (%)
  Blood creatinine phosphokinase increased, all-causality, all grades: 3 (23.1) n (%)
  Blood creatinine phosphokinase increased, all-causality, ≥Grade 3: 0 n (%)
  Blood creatinine phosphokinase increased, treatment-related, Grade 3: 0 n (%)
  Blood creatinine phosphokinase increased, treatment-related, all grades: 3 (23.1) n (%)
  Constipation, all-causality, all grades: 6 (46.2) n (%)
  Constipation, all-causality, ≥Grade 3: 0 n (%)
  Constipation, treatment-related, Grade 3: 0 n (%)
  Constipation, treatment-related, all grades: 3 (23.1) n (%)
  Decreased appetite, all-causality, all grades: 6 (46.2) n (%)
  Decreased appetite, all-causality, ≥Grade 3: 0 n (%)
  Decreased appetite, treatment-related, Grade 3: 0 n (%)
  Decreased appetite, treatment-related, all grades: 4 (30.8) n (%)
  Diarrhea, all-causality, all grades: 3 (23.1) n (%)
  Diarrhea, all-causality, ≥Grade 3: 0 n (%)
  Diarrhea, treatment-related, Grade 3: 0 n (%)
  Diarrhea, treatment-related, all grades: 3 (23.1) n (%)
  Dysgeusia, all-causality, all grades: 9 (69.2) n (%)
  Dysgeusia, all-causality, ≥Grade 3: 0 n (%)
  Dysgeusia, treatment-related, Grade 3: 0 n (%)
  Dysgeusia, treatment-related, all grades: 9 (69.2) n (%)
  Fatigue, all-causality, all grades: 3 (23.1) n (%)
  Fatigue, all-causality, ≥Grade 3: 0 n (%)
  Hypokalemia, all-causality, all grades: 3 (23.1) n (%)
  Hypokalemia, all-causality, ≥Grade 3: 2 (15.4) n (%)
  Muscle spasms, all-causality, all grades: 6 (46.2) n (%)
  Muscle spasms, all-causality, ≥Grade 3: 0 n (%)
  Muscle spasms, treatment-related, Grade 3: 0 n (%)
  Muscle spasms, treatment-related, all grades: 5 (38.5) n (%)
  Pyrexia, all-causality, all grades: 6 (46.2) n (%)
  Pyrexia, all-causality, ≥Grade 3: 1 (7.7) n (%)
  Thrombocytopenia, all-causality, all grades: 3 (23.1) n (%)
  Thrombocytopenia, all-causality, ≥Grade 3: 3 (23.1) n (%)
  Weight decreased, all-causality, all grades: 3 (23.1) n (%)
  Weight decreased, all-causality, ≥Grade 3: 0 n (%)
[6]; dose levels tested (25–100 mg)
  Overall safety and tolerability: safe and well tolerated
[6]; doses up to 100 mg q.d.
  Maximum tolerated dose: not reached
[7]
  Tolerability: well tolerated
Hematologic malignancies; European and American patients with hematologic malignancies
  Patients with some suggestion of clinical activity: 23 of 47
Hematologic malignancies; phase I dose-escalation study, United States and Italy
  Patients with preliminary clinical activity: approximately half
GLI1 expression [8]; 50 mg group
  Downregulation of GLI1 expression from skin biopsies: > 80%
GLI1 expression [8]; 100 mg group
  Downregulation of GLI1 expression from skin biopsies: > 80%
GLI1 expression [8]; steady state, 25-mg group
  Marked downregulation of GLI1 expression from skin biopsies: not observed
